# Legend:
# [1] = target: Acetylcholinesterase (Homo sapiens) (UniProt P22303)
# [2] = tested on: Staphylococcus aureus; experiment: Antimicrobial activity against Staphylococcus aureus; type: functional
# Method in brief: (§1)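 Antibacterial MIC determination in µg/mL against a bacterial panel that includes Streptococcus pyogenes, with gentamicin as positive control; otherwise run by a literature procedure.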
# [3] = tested on: Staphylococcus aureus; experiment: Antimicrobial activity against methicillin-resistant Staphylococcus aureus; type: functional
# Method in brief: as §1
# [4] = tested on: Escherichia coli; experiment: Antimicrobial activity against Escherichia coli; type: functional
# [5] = tested on: Streptococcus pyogenes; experiment: Antimicrobial activity against Streptococcus pyogenes; type: functional
# Method in brief: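 Antibacterial test read as MIC (µg/mL), following a previously published procedure, with gentamicin run as positive control.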
# [6] = tested on: Candida albicans; experiment: Antimicrobial activity against Candida albicans; type: functional
# Method in brief: (§2)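 Antifungal test read as MIC (µg/mL), following a previously published procedure, with amphotericin B run as positive control.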
# [7] = tested on: Klebsiella pneumoniae; experiment: Antimicrobial activity against Klebsiella pneumoniae; type: functional
# [8] = tested on: Cryptococcus neoformans; experiment: Antimicrobial activity against Cryptococcus neoformans; type: functional
# Method in brief: as §2
# Acetylcholinesterase (Homo sapiens), sequence (P22303 whole entry): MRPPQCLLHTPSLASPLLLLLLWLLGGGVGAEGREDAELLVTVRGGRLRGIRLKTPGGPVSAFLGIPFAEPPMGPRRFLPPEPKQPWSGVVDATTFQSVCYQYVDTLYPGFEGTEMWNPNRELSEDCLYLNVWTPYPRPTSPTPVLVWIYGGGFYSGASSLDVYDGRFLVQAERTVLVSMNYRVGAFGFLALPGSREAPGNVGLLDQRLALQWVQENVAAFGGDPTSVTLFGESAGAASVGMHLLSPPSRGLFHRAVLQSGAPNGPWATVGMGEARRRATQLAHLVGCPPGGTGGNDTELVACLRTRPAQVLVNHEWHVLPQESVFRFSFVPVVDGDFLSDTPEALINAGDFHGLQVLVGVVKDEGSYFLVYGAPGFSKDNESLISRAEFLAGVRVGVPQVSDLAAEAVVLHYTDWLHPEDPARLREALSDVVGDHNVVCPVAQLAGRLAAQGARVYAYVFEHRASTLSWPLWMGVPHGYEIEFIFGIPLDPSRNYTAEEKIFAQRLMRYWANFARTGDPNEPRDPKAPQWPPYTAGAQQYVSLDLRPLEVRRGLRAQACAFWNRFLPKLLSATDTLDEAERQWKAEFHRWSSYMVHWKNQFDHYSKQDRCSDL
Compound,MIC [1] [ng],MIC [2] [µg/mL],MIC [3] [µg/mL],MIC [4] [µg/mL],MIC [5] [µg/mL],MIC [6] [µg/mL],MIC [7] [µg/mL],MIC [8] [µg/mL]
CC/C=C/C12C3CC4C5[C@@H](C)/C(=C6/OC(=O)C(C)=C6OC)O[C@]5(O3)C1CCN42 (some centres undefined),5,–,–,–,–,–,–,–
CC[C@H](O)[C@@H]1CC[C@@H]2O[C@@]34CCC[N+]1([O-])[C@@H]2[C@H]3[C@H](C)/C(=C1/OC(=O)C(C)=C1OC)O4 (some centres undefined),100,–,–,–,–,–,–,–
C[C@@H]1[C@H](O)[C@@H](C)/C=C/C=C/C=C/C=C/C=C/C=C/C=C/[C@H](O[C@@H]2O[C@H](C)[C@@H](O)[C@H](N)[C@@H]2O)C[C@@H]2O[C@](O)(C[C@@H](O)C[C@@H](O)[C@H](O)CC[C@@H](O)C[C@@H](O)CC(=O)O[C@H]1C)C[C@H](O)[C@H]2C(=O)O [AMPHOTERICIN B],–,250,250,250,250,250,250,250
COc1cc(-c2cc3c(O)cccc3o2)c(C)c(O)c1C [STEMOFURAN E],–,250,250,250,250,250,250,250
COc1c(C)c(O)c(C)c(-c2cc3c(O)cccc3o2)c1C [STEMOFURAN F],–,250,250,250,250,250,250,250
COc1cc(-c2cc3c(O)cccc3o2)c(C)c(OC)c1C [STEMOFURAN J],–,250,250,250,250,250,250,250
COc1c(C)c(O)c(C)c(-c2cc3ccccc3o2)c1C [STEMOFURAN K],–,250,250,250,250,250,250,250
GENTAMICIN,–,250,250,250,250,250,250,250

# Reference: ChEMBL document CHEMBL1641399, “Phytochemical investigations of Stemona curtisii and synthetic studies on stemocurtisine alkaloids” (2010)
